Screening results deposited in PubChem BioAssay by Broad Institute.
This is a sample that favours compounds with a hit; in the whole collection about 3.1% have one here.
Env fusion inh: inhibitors of HIV Env-mediated cell fusion; 1.1% of 360,000 active; inhibition, % at 12.3 µM; HeLa-JRFL Env/CEM21 cell fusion, luciferase; AID 651610;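 active = mean replicate inhibition score of at least 50 and every replicate individually at or above 50; inconclusive = only one of the two criteria met; inactive = mean below 50 and not all replicates reaching 50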
FN deposit inh: fibronectin deposition inhibition. AH1F fibroblasts, Alexa488-fibronectin deposition fluorescence, overnight. inhibition, % at 12.6 µM. 0.086% of 350,000 active;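 active = mean inhibition across replicates of 30% or more, regardless of how many single replicates reach that level; inconclusive = mean under 30% yet at least half of replicates reach 30%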
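material = AH1F fibroblast monolayer depositing Alexa488-labelled fibronectin into matrix | amount = 10000 AH1F cells/well | buffer or medium = DMEM plus 2% serum, read in PBS | incubation = 1 h cell adhesion before compound, then overnight fibronectin incubation | detection = fluorescence at 485 nm excitation, 525 nm emission | evaluation = percent inhibition as loss of matrix-bound fibronectin fluorescence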
EWS-Fli inh: blocks EWS/Fli oncoprotein-driven transcription; 0.67% of 350,000 active; A673 NR0B1-luciferase reporter, viability-normalised; inhibition, % at 12.6 µM; AID 651661;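 active = mean inhibition of at least 50% after viability correction, with every replicate also passing that limit; inconclusive = mean reaches 50% but only one of two replicates passes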;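 note: firefly luciferase signal divided by Alamar Blue viability fluorescence both relative to DMSO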
FGF22 binding: shifts melting point of recombinant human FGF22 | Q9HCT0 | recombinant FGF22 thermal shift, SYPRO orange fluorescence; percent of sucrose octasulfate shift, DMSO zero | activity (Tm shift, normalised), % at 9.99 µM | 1.5% of 340,000 active;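 active = mean Tm shift, scaled 0 neutral to 100 positive control, at about 1.3% or above, every replicate too, limit read from the data; inconclusive = no clear call, values can overlap the other calls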
Target sequence (Q9HCT0 whole entry, looked up): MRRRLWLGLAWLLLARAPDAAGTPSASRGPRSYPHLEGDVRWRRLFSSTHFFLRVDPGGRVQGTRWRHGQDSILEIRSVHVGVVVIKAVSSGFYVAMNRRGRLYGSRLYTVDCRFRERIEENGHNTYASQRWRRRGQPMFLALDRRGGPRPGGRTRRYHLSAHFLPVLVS
PGC1a acetyl inh: modulators of PGC1a acetylation; 0.17% of 350,000 active; inhibition, % at 15.6 µM; U2OS PGC1a acetylation, AlphaScreen anti-acetyl-lysine; with virally co-expressed GCN5 acetyltransferase;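 active = every replicate shows inhibition of at least 40%; inconclusive = mean inhibition at least 40% but some replicate below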
PAX8 inh HTS: inhibitors of PAX8 transcriptional activity in RMG-I cells; RMG-I TPO-luciferase reporter, SteadyGlo, 24 h; inhibition, % at 12.6 µM; 1.2% of 360,000 active; AID 652154;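 active = mean replicate inhibition at least 60% with every replicate also reaching 60%; inconclusive = only one of the two criteria is met; inactive = mean below 60% and not all replicates reaching 60%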;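 note: luciferase light reporting Pax8 driven TPO promoter activity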
DNA binding: binds DNA displacing acridine orange. shares compounds with EWS-Fli inh. salmon sperm DNA acridine orange fluorescence polarization. AC35, µM (highest dose often 68 µM). 2% of 640 active. AID 720586;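 active = fitted curve reaches a 35% signal fall AC35 below twice the sample's top valid tested dose, actives reach about 48 µM in these data; inactive = the rest, including activity in the rising direction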;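 note: lower polarization ratio signals compound binding to DNA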
COX5a expr inh: C2C12 myotube COX5a expression inhibition; AID 743461; maximal activity, %; C2C12 myotubes PGC-1a adenovirus, COX5a qPCR; shares compounds with PGC1a acetyl inh; 45 tested, under 10 active;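 active = fitted dose curve reaching 40% activity at or below the highest valid dose tested; inconclusive = flat fit between 30% and 70%, or an unusable fit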
AID743468: change in PGC-1a target gene PDK4 expression, dose response, C2C12 myotubes, RT-qPCR, cherry-pick; 45 tested, under 10 active; shares compounds with PGC1a acetyl inh; PDK4 expression increase, % at 19.5 µM; PGC-1a adenovirus, PDK4 mRNA qPCR;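 active = fitted curve reaching a 40% PDK4 expression rise at or below the top valid tested dose; inconclusive = no clear call, values can overlap the other calls; inactive = the rest, including shifts the wrong way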
Of the large screens only hits and unclear results are named; the others gave an inactive call (follow-up assays come after a bar, where shown); ! = not confirmed by another sample.

CCOc1cc(CNC2CCCC2)cc(Cl)c1OCc1ccc(F)cc1	PGC1a acetyl inh 78 (no result: Env fusion inh, FN deposit inh, EWS-Fli inh, FGF22 binding, PAX8 inh HTS) | COX5a expr inh inactive | AID743468 inactive
C[C@@H]1CN([C@@H](C)CO)C(=O)c2cc(C3=CCCC3)cnc2O[C@@H]1CN(C)C(=O)Nc1cccc(F)c1	none
OC[C@@H]1CN(Cc2ccc(F)cc2)C[C@H](n2cnc3c(NCc4ccncc4)ncnc32)O1	none
COc1ccccc1C#Cc1ccc2c(c1)O[C@@H](CN(C)Cc1cccnc1)[C@H](C)CN([C@H](C)CO)S2(=O)=O	PGC1a acetyl inh 43, PAX8 inh HTS 84 (no result: Env fusion inh, FN deposit inh) | COX5a expr inh inactive | AID743468 inconclusive
COC(=O)C[C@@H]1CC[C@@H]2[C@H](COc3ccc(NC(=O)c4cc(C)on4)cc3C(=O)N2C)O1	EWS-Fli inh 60 (no result: Env fusion inh) | DNA binding inactive
COc1ccc(N2CCN(C(=O)COC(=O)CCOc3ccc(C)cc3)CC2)cc1	none (no result: PGC1a acetyl inh)
CCS(=O)(=O)N1CC(=O)N2[C@@H](CO)[C@H](c3ccc(C#Cc4ccc(F)cc4)cc3)[C@@H]2C1	none (no result: Env fusion inh, FN deposit inh, FGF22 binding)
CC1=C(Cl)C2=NS(=O)(=O)CCN2C=C1Cl	PGC1a acetyl inh inconclusive | COX5a expr inh inactive | AID743468 inactive
CCC(=O)N1CCC2(CC1)CN(C(=O)Nc1ccccc1F)[C@H](CO)c1c2c2ccc(OC)cc2n1C	none (no result: Env fusion inh, FN deposit inh, PAX8 inh HTS)
C(=C\c1ccc(C2[C@H]3CNC[C@@H]2N3Cc2ccccn2)cc1)/c1ccccc1 (stereo partly specified)	EWS-Fli inh 59! (no result: Env fusion inh, FGF22 binding) | DNA binding inactive
Cc1cccc(-c2ccc([C@H]3[C@@H](CO)N4C(=O)CN(C(=O)c5cccnc5)C[C@H]34)cc2)c1	none (no result: Env fusion inh, FN deposit inh, FGF22 binding)
O=C(C[C@@H]1C[C@H]2c3cc(NC(=O)NC4CCCC4)ccc3O[C@H]2[C@H](CO)O1)NCC1CC1	Env fusion inh inconclusive
CCCN(C)C[C@H]1Oc2ncc(-c3ccccc3F)cc2C(=O)N([C@@H](C)CO)C[C@@H]1C	none (no result: FN deposit inh, PAX8 inh HTS)
O=c1c2ccccc2oc2ccc(C#CC3(O)CCCCC3)cc12	EWS-Fli inh 61 | DNA binding inactive
CCS(=O)(=O)NCC[C@@H]1CC[C@@H](NS(=O)(=O)c2cccc(F)c2)[C@@H](CO)O1	none
Cc1cc2sc3ccc(C#CC4(O)CCCCC4)cc3c(=O)c2cc1C	Env fusion inh 65, EWS-Fli inh 91 | DNA binding inactive
CO[C@@H]1CN(C)C(=O)c2ccc(NS(=O)(=O)c3cn(C)cn3)cc2OC[C@H](C)N(CCC(F)(F)F)C[C@H]1C	none (no result: Env fusion inh, PAX8 inh HTS)
O=C(N[C@H]1C=C[C@@H](CC(=O)N2CCC(Cc3ccccc3)CC2)O[C@@H]1CO)c1cnccn1	none (no result: Env fusion inh, EWS-Fli inh, PAX8 inh HTS)
Cc1noc(C)c1NC(=O)Nc1ccc2c(c1)C(=O)N(C)[C@H]1CC[C@H](CC(=O)N[C@@H]3CCN(Cc4ccccc4)C3)O[C@H]1CO2	none
COC(=O)c1cc(Cl)c(NC(=O)/C=C/c2ccc(Cl)cc2Cl)cc1OC	none (no result: EWS-Fli inh, FGF22 binding, PAX8 inh HTS)
O=C(Sc1cccc2cccnc12)c1ccccc1Br	EWS-Fli inh 50, PAX8 inh HTS 100 (no result: PGC1a acetyl inh) | DNA binding inactive
CC1=CC(=O)N(c2ccc(C)cc2)C1c1ccc(Cl)cc1 (stereo unspecified)	none
C(=N\Nc1nc2ccccc2[nH]1)/c1ccccn1	EWS-Fli inh 70, PAX8 inh HTS 62 (no result: PGC1a acetyl inh) | DNA binding inactive
Cn1ccc2cc(-c3ccc4ncnc(NCc5cccs5)c4c3)ccc21	EWS-Fli inh 51, PAX8 inh HTS 83 | DNA binding inactive
Cc1[nH]c2ccccc2c1/C=N/NC(=O)c1cccc([N+](=O)[O-])c1	none (no result: FGF22 binding)
C[C@@H]1CN([C@@H](C)CO)C(=O)Cc2cc(NC(=O)c3ccncc3)ccc2O[C@@H]1CN(C)C(=O)Nc1cccc2ccccc12	none
O=C(Nc1ccc2c(c1)OCO2)N[C@H]1CC[C@H](CCNC(=O)C2CCOCC2)O[C@@H]1CO	none (no result: PAX8 inh HTS)
COc1ccccc1-c1ccc([C@@H]2[C@@H]3CN(S(=O)(=O)c4ccc(-c5ccccc5)cc4)C[C@H]2N3)cc1	PAX8 inh HTS 107 (no result: Env fusion inh, FGF22 binding) | COX5a expr inh inactive | AID743468 inactive
Cc1nc(Nc2ccc(S(N)(=O)=O)cc2)sc1C(=O)Nc1ccccc1	PGC1a acetyl inh inconclusive | COX5a expr inh inactive | AID743468 inactive
C[C@H]1CN([C@@H](C)CO)S(=O)(=O)c2ccc(-c3ccccc3)cc2O[C@@H]1CN(C)Cc1cccc(F)c1	PGC1a acetyl inh 48 (no result: PAX8 inh HTS) | COX5a expr inh inactive | AID743468 inactive
O=C(Nc1ccc(F)cc1)N1CCCCN2[C@@H](CO)[C@H](c3ccc(C4=CCCCC4)cc3)[C@@H]2C1	EWS-Fli inh 52 (no result: Env fusion inh) | DNA binding inactive
CC[C@H](C)[C@H](NC(=O)c1ccc(Cl)cc1)C(=O)OCC(=O)c1ccc2c(c1)NC(=O)CO2	PGC1a acetyl inh inconclusive (no result: EWS-Fli inh, FGF22 binding) | COX5a expr inh inactive | AID743468 inactive
CCCCCCCCNC(C)C(O)c1ccc(SC(C)C)cc1 (stereo unspecified)	EWS-Fli inh 59 (no result: PGC1a acetyl inh) | DNA binding inactive
C[C@H](O)C#Cc1cnc2c(c1)C(=O)N([C@H](C)CO)C[C@H](C)[C@@H](CN(C)Cc1cccc(F)c1)O2	none (no result: PAX8 inh HTS)
C[C@H](CO)N1C[C@H](C)[C@@H](CN(C)C(=O)C2CCCCC2)Oc2cc(C#Cc3ccncc3)ccc2S1(=O)=O	PGC1a acetyl inh inconclusive (no result: FN deposit inh) | COX5a expr inh inactive | AID743468 inactive
CCNC(=O)[C@@H]1[C@@H](CO)[C@@H]2Cn3c(ccc(-c4cncnc4)c3=O)[C@@H]2N1Cc1ccc2c(c1)OCO2	none (no result: FN deposit inh, PGC1a acetyl inh, PAX8 inh HTS)
CC(C)NC(=O)N[C@H]1CC[C@H](CCNC(=O)C2CCOCC2)O[C@@H]1CO	none
O=C(CNC(c1ccccc1)c1ccccc1)Nc1ccccc1-c1ccccc1	EWS-Fli inh 54 (no result: PGC1a acetyl inh) | DNA binding inactive
Cc1noc(C)c1S(=O)(=O)Nc1ccc2c(c1)C(=O)N([C@@H](C)CO)C[C@@H](C)[C@H](CN(C)C(=O)CCCN(C)C)OCCCC[C@@H](C)O2	none (no result: FN deposit inh)
Cc1ccc(/C=N/NC(=O)C2(C)CC2(Br)Br)cc1 (stereo unspecified)	none (no result: FGF22 binding, PGC1a acetyl inh)
Cc1ccc(N2C(=O)c3cccc4c([N+](=O)[O-])ccc(c34)C2=O)c2cccnc12	none
Cc1cc(C(=O)Nc2ccc3c(c2)C(=O)N(C)[C@@H]2CC[C@H](CC(=O)N[C@H](C)c4ccccc4)O[C@H]2CO3)no1	EWS-Fli inh 58 | DNA binding inactive
C[C@@H]1CN([C@@H](C)CO)C(=O)c2cc(NS(=O)(=O)c3ccc(F)cc3)ccc2O[C@@H](C)CCCCO[C@@H]1CN(C)C	none
